Shown are actives, neighbours in structure and some others; about 1.7% of the full set was active somewhere.
Rpn11 block – Rpn11 (human) deubiquitinase inhibition. AID 588493. O00487. 360,000 tested, 0.59% active. human 26S proteasome, Ub4-pepOG fluorescence polarization; 20S core pre-blocked with epoxomicin. inhibition, % at 20 µM;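 active = inhibition at 20 µM, scaled to each plate's controls, above about 33%, limit read from the data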
Target sequence (O00487 whole entry, looked up): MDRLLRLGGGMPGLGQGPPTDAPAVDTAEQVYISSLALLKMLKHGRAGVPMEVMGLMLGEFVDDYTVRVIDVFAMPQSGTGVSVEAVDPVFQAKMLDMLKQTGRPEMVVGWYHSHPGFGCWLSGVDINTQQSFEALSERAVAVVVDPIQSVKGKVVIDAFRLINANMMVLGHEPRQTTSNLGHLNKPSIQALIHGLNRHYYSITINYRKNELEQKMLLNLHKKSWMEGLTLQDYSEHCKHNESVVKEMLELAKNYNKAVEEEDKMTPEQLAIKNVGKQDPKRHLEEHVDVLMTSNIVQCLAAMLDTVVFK
UCH37 DUB inh – blocks the human deubiquitinase UCH37 | Q9Y5K5 | purified proteasome/UCH37, Ub-AMC cleavage fluorescence | inhibition, % (concentration not given with the values) | 330,000 tested, 0.33% active | AID 588478;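 active = mean inhibition over replicate wells above about 20%, limit read from the data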
Target sequence (Q9Y5K5 whole entry, looked up): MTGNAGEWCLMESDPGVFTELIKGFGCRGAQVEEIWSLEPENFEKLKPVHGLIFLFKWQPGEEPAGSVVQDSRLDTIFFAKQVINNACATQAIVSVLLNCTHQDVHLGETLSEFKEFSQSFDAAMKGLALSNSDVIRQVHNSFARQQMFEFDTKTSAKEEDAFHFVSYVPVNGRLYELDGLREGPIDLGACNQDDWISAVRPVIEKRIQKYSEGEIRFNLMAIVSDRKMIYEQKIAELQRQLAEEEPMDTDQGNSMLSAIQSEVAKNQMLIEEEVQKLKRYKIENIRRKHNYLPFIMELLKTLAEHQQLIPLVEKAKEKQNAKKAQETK
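system = Proteasome-associated human UCH37 deubiquitinase | amount = 0.15 nM proteasome as dispensed | medium = pH 7.4 Tris-HCl (50 mM) with ovalbumin, ATP-MgCl2, DTT | incubation = 30 min preincubation with enzyme, 25 min cleavage at room temperature | detection = AMC fluorescence 355/460 nm | read-out basis = percent inhibition | controls = no-proteasome and no-compound wells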
PLCg1 inh – PLC-gamma1 (human) inhibition, primary screen; inhibition, % at 12.2 µM; 370,000 tested, 0.84% active; purified PLC-gamma1, fluorogenic substrate, fluorescence; P19174; in the data active = inhibition above about 9.5%
PLCb3 inh – PLC-beta3 (human) inhibition, primary screen; Q01970; Purified PLC-beta3, fluorogenic substrate, fluorescence; inhibition, % at 12.2 µM; 370,000 tested, 0.18% active; in the data active = inhibition above about 11%
Hits are given with their value; n = inactive; x = no result shown; + = active, no number.

SMILES	Rpn11 block	UCH37 DUB inh	PLCg1 inh	PLCb3 inh
CC(C)C[C@H](NC(=O)c1[nH]cnc1C(=O)N[C@@H](C)C(=O)OCc1ccccc1)C(=O)OCc1ccccc1	n	n	11	n
COc1ccc(C=NN2CCOCC2)cc1Cn1cc([N+](=O)[O-])cn1	x	n	x	x
CC(=O)c1cn(CC(=O)Nc2ccc(C)cc2)c2ccccc12	n	20	n	n
O=C1CSC(=Nc2ccccc2[N+](=O)[O-])N1	n	29	n	n
COc1ccc2nc(C)cc(SCC(=O)NN=Cc3ccc(O)cc3O)c2c1	x	n	x	x
CC1(C)N([O-])c2cc([N+](=O)[O-])ccc2[N+]1=O	x	57	n	n
CCCC(C(=O)O)N1C(=O)/C(=C/c2cccn2C)SC1=S (stereo not drawn)	x	22.5	n	n
CC1=NN(c2cccc(C(=O)O)c2)C(=O)/C1=C\C=C\c1ccco1	n	n	23	n
O=C(COC(=O)CNC(=O)c1ccccc1F)NC12CC3CC(CC(C3)C1)C2	n	n	12	n
CC(=O)C1=C(C)NC(SCC(=O)c2ccc(F)cc2)=C(C#N)C1c1ccco1 (stereo not drawn)	n	n	n	n
O=[N+]([O-])c1ccc(Nc2ccccc2)c2nonc12	n	x	n	n
CC(=O)Nc1cccc(C(C)=NNC(=O)c2cc(-c3ccncc3)nc3ccccc23)c1	x	n	x	x
CCOC(=O)C(C)(C)n1nnc(-c2ccc([N+](=O)[O-])cc2)n1	n	n	n	n
N=c1sccn1CC(=O)Nc1cccc2ccccc12	n	20.3	n	n
O=C1N/C(=C/c2ccc(N3CCOCC3)o2)C(=O)N1c1cccc(Cl)c1	65.0	n	n	n
CC1=NNC(=O)C1CCC(=O)NN=Cc1ccc(Cl)c(Cl)c1 (stereo not drawn)	x	n	x	x
NNc1ccc([N+](=O)[O-])c2[nH][nH]c(=O)c12	n	x	23	n
CC(C)C(C(=O)O)N1C(=O)/C(=C/c2cccn2C)SC1=S (stereo not drawn)	x	24.9	n	n
CCOc1ccc(Cl)cc1S(=O)(=O)N1CCN(c2ccc(F)cc2)CC1	n	n	n	n
CN(C1=C(NC(=O)c2ccccc2)C(=O)c2ccccc2C1=O)C1CCS(=O)(=O)C1 (stereo not drawn)	n	49	n	n
NNC(=O)CSc1cccc2cccnc12	n	n	n	n
CCc1ccc(NC(=O)/C(C#N)=C/c2cc3ccc(C)cc3nc2N2CCOCC2)cc1	x	n	n	n
CSc1ccc(C=NN2CCN(Cc3ccccc3)CC2)cc1	x	n	x	x
O=C(O)CCC(=NNc1ccc([N+](=O)[O-])cc1S(=O)(=O)N1CCOCC1)c1cccs1	x	n	x	x
COc1cc(/C=C(\C#N)c2nc3ccc(C)cc3[nH]2)cc([N+](=O)[O-])c1O	n	24	n	n
SMILES	Rpn11 block	UCH37 DUB inh	PLCg1 inh	PLCb3 inh
O=C(NN=Cc1ccncc1)C12CC3CC(CC(C3)C1)C2	x	n	x	x
CCCNC(=O)C(=O)Nc1ccc(N(C)C)cc1	n	n	11.3	n
COc1ccc(-c2ncncc2-c2csc(C)n2)c(O)c1OC	n	n	n	n
CCOC(=O)c1cc(-c2ccc(/C=C3/C(=O)NC(=O)C(C#N)=C3C)o2)ccc1Cl	n	22.1	n	n
COc1ccc(S(=O)(=O)N(C)C[C@H]2Oc3c(NC(=O)C4CCCCC4)cccc3C(=O)N([C@H](C)CO)C[C@@H]2C)cc1	n	n	9.6	n
O=C(N=C1N=C2C=CC(Br)=CN2Cc2ccccc21)c1ccc([N+](=O)[O-])cc1[N+](=O)[O-]	n	x	12.8	10.9
O=C(Cc1cccc2ccccc12)NN=Cc1ccc2cccc(O)c2n1	x	n	x	x
C/C(C=NNC(=O)Cn1cncn1)=C/c1ccc(C(C)C)cc1	x	23	x	x
COc1ccc(OC)c(-c2csc(NC(=O)CSc3ccc([N+](=O)[O-])cc3)n2)c1	n	33.1	n	n
O=C(NC(=S)Nc1ccccc1[N+](=O)[O-])c1ccco1	n	n	n	n
COC1=C(N)C(=O)c2nc(-c3nc(C(=O)O)c(C)c(-c4ccc(OC)c(OC)c4O)c3N)ccc2C1=O	x	82	x	x
CN(C)c1ccc(/C=[N+](\[O-])C(C)(C)C=NO)cc1	x	22.9	x	x
O=C(C[C@@H]1C[C@@H]2c3cc(NS(=O)(=O)c4ccc(F)cc4)ccc3O[C@@H]2[C@H](CO)O1)NCc1ccc(Oc2ccccc2)cc1	n	x	9.6	n
COCCn1c(=O)c2ccccc2c2ccccc2c1=O	n	n	n	n
COc1ccc(C(=O)N2CCCC2)cc1S(=O)(=O)N1CCC(C)CC1	n	n	n	10.6
CCOc1ccc(C(=O)NN=C(c2ccccc2)c2ccccn2)cc1	x	n	x	x
O=C(NNC(=O)c1cccs1)c1ccc(Cl)c([N+](=O)[O-])c1	n	21	n	n
CCc1nnc(NC(=O)c2cccc(S(=O)(=O)N3CCc4ccccc43)c2)s1	n	n	n	n
CCN(CC)c1ccc(C=NN(c2ccccc2)c2ccccc2)c(O)c1	x	n	x	x
CC1CCC2(CC1)NC(=O)N(CC(=O)NCc1ccc(Cl)cc1)C2=O (stereo not drawn)	n	n	n	n
Cc1ccc(S(=O)(=O)NN2C(=O)/C(=C/c3ccc(C(=O)O)cc3)SC2=S)cc1	n	20.7	n	n
O=C1CN(C(=O)COC(=O)c2cccs2)c2ccccc2N1	n	n	n	n
O=C(O)CCC(=NNc1ccc(S(=O)(=O)N2CCOCC2)cc1[N+](=O)[O-])c1cccs1	x	20.1	x	x
Cc1cc(C)n(-c2nnc(C)n2N=Cc2ccc(O)cc2)n1	x	n	x	x
O=C(Oc1ccc(C=NNc2nc(N3CCCCC3)nc(N3CCCCC3)n2)cc1)c1ccco1	x	n	x	x
SMILES	Rpn11 block	UCH37 DUB inh	PLCg1 inh	PLCb3 inh
N#CCc1ccc(Oc2ncc(C(F)(F)F)cc2Cl)cc1	n	n	n	n
Cc1ccc(NC2=C/C(=N\S(=O)(=O)c3cccs3)c3ccccc3C2=O)c(C)c1	n	65.2	x	x
S=c1[nH]nc(-c2ccncc2)n1N=C/C=C/c1ccccc1	x	n	x	x
COc1ccc(/C(O)=C2/C(=O)C(=O)N(CCCN3CCOCC3)C2c2ccc(C(C)C)cc2)cc1 (stereo not drawn)	n	20.1	n	n
CCN(CC(=O)Nc1cc(Cl)ccc1C)C(=O)C1CC(=O)N(Cc2ccccc2)C1 (stereo not drawn)	n	n	n	n
CCOC(=O)C(C#N)=NNc1ccc(S(=O)(=O)Nc2nc(C)cc(C)n2)cc1	x	n	x	x
Cc1c(C(=O)NCc2ccccc2)oc2c1C(=O)CCC2	n	25.2	n	n
Cc1ccc[n+](CC(=O)/C=C2\N(C)c3ccccc3C2(C)C)c1	n	20.4	n	n
c1ccc(-c2csc3ncnc(N4CCN(Cc5ccc6c(c5)OCO6)CC4)c23)cc1	n	n	n	n
C=CCn1c(C)cc(C2=NNC(=Nc3ccc(C)cc3)SC2)c1C	n	29	n	n
CCCc1nc2c(s1)CCc1onc(-c3cccc([N+](=O)[O-])c3)c1-2	n	31.7	n	n
C(=NNc1ncnc2ccccc12)c1ccccc1	x	n	x	x
CCCCCCCCCCCCCCCC[n+]1ccc(/C=N/O)cc1	66	x	17	n
Cc1cc(SCc2ccccc2Cl)nc(=O)[nH]1	n	n	n	n
CCCCn1c(NS(=O)(=O)c2ccccc2)c(S(=O)(=O)c2ccc(C)cc2)c2nc3ccccc3nc21	n	n	16.9	n
CNC[C@H](CC1CCCCC1)NC[C@H](Cc1ccccc1)NCCC12CC3CC(CC(C3)C1)C2	n	n	10.0	n
Cc1ccc(Cl)cc1Nc1nc(-c2sc(NC(=O)c3ccco3)nc2C)cs1	n	n	n	n
Cc1ccc(C2=NOC(=O)/C2=C\C=C\c2ccccc2)cc1	n	n	n	n
